In brackets after ≈: the same amount, converted by molar mass. Some results are limits rather than exact numbers.

Format in all cases: functional
The subject of one assay is Staphylococcus aureus. As to the kind of experiment: Antibacterial activity against Staphylococcus aureus ATCC 25923 after 24 hrs by broth microdilution method. The settings on record: ATCC 25923, 24 h. The gist of the method:
(§1)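 NCCLS broth microdilution in Mueller-Hinton broth, 96-well plates. Initial inoculum 1-5 × 10^3 cells/mL. Incubated in a moist chamber at 35 °C for 24 h, then absorbance read at 492 nm. MIC taken as the concentration giving 90% growth inhibition relative to the growth control.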

The test system of the next assay is Aspergillus fumigatus. As to the kind of experiment: Antifungal activity against Aspergillus fumigatus after 72 hrs by broth microdilution method. The gist of the method: (§2)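 NCCLS broth microdilution in MOPS-buffered RPMI 1640, 96-well plates. Inoculum 1-5 × 10^3 cells/mL, moist chamber, 35 °C. Absorbance at 492 nm read at 48 h (C. albicans, C. parapsilosis), 72 h (C. neoformans, S. schenckii, A. fumigatus) or 96 h (T. mentagrophytes). MIC defined as 90% growth inhibition versus growth control.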
Background: In broth dilution the organism is exposed to a series of concentrations in liquid medium.

Another assay relates to Escherichia coli. The assay is described as follows: Antibacterial activity against Escherichia coli ATCC 9637 after 24 hrs by broth microdilution method. The settings on record: ATCC 9637, 24 h. The gist of the method:
as §1

A further assay deals with Sporothrix schenckii. As to the kind of experiment: Antifungal activity against Sporothrix schenckii after 72 hrs by broth microdilution method. The gist of the method: as §2
For the next assay, the system named is Candida parapsilosis. The assay is described as follows: Antifungal activity against Candida parapsilosis ATCC 22019 after 48 hrs by broth microdilution method. The following applies: Lodderomyces parapsilosis, ATCC 22019, 48 h. The gist of the method: as §2
For another assay, the system named is Cryptococcus neoformans. As to the kind of experiment: Antifungal activity against Cryptococcus neoformans after 72 hrs by broth microdilution method. The gist of the method: as §2
Assay [1] has as its system Trichophyton mentagrophytes. The assay is described as follows: Antifungal activity against Trichophyton mentagrophytes after 96 hrs by broth microdilution method. The gist of the method:
as §2

For a further assay, the system named is Candida albicans. As to the kind of experiment: Antifungal activity against Candida albicans after 48 hrs by broth microdilution method. The gist of the method: as §2
The subject of another assay is Pseudomonas aeruginosa. The assay is described as follows: Antibacterial activity against Pseudomonas aeruginosa ATCC BAA-427 after 24 hrs by broth microdilution method. The settings on record: ATCC BAA-427, 24 h. The gist of the method:
as §1

For a further assay, the system named is Klebsiella pneumoniae. The assay is described as follows: Antibacterial activity against Klebsiella pneumoniae ATCC 27736 after 24 hrs by broth microdilution method. The following applies: ATCC 27736, 24 h. The gist of the method: as §1

For `CCOC(=O)CSC1=C(SCC(=O)OCC)C(=O)C(SCC(=O)OCC)=C(SCC(=O)OCC)C1=O`, the MIC – broadly, the smallest concentration in the dilution series that meets the test's criterion for growth inhibition – in the assay with Staphylococcus aureus is 50 µg/mL (≈ 86.1 µM); against Aspergillus fumigatus, over 50 µg/mL; in the assay on Escherichia coli, over 50 µg/mL; with Sporothrix schenckii, over 50 µg/mL; in the assay on Candida parapsilosis, 25 µg/mL (≈ 43 µM); against Cryptococcus neoformans, 50 µg/mL (≈ 86.1 µM). Besides, the MIC in [1] was 50 µg/mL (≈ 86.1 µM); in the assay with Candida albicans, 25 µg/mL (≈ 43 µM); with Pseudomonas aeruginosa, over 50 µg/mL; against Klebsiella pneumoniae it was over 50 µg/mL.

`O=C1C(Cl)=C(Sc2cccc3ccccc23)C(=O)C(Cl)=C1Sc1cccc2ccccc12`: the MIC in the assay with Staphylococcus aureus was 25 µg/mL (≈ 50.7 µM); in the assay on Aspergillus fumigatus it was over 50 µg/mL; against Escherichia coli it was over 50 µg/mL; against Sporothrix schenckii, 50 µg/mL (≈ 101 µM); against Candida parapsilosis, 12.5 µg/mL (≈ 25.3 µM); in the assay on Cryptococcus neoformans, 25 µg/mL (≈ 50.7 µM). The MIC in [1] was 50 µg/mL (≈ 101 µM); against Candida albicans it was 25 µg/mL (≈ 50.7 µM); against Pseudomonas aeruginosa it was over 50 µg/mL; in the assay on Klebsiella pneumoniae, over 50 µg/mL.

For `OC(Cn1cncn1)(Cn1cncn1)c1ccc(F)cc1F` [FLUCONAZOLE], the MIC in the assay on Aspergillus fumigatus is over 32 µg/mL; with Sporothrix schenckii, 4 µg/mL (≈ 13.1 µM); against Candida parapsilosis, 0.5 µg/mL (≈ 1.63 µM); with Cryptococcus neoformans, 2 µg/mL (≈ 6.53 µM); in assay [1], 16 µg/mL (≈ 52.2 µM); in the assay with Candida albicans it was 1 µg/mL (≈ 3.27 µM).

Take `CCOC(=O)CC(SC1=C(SC(CC(=O)OCC)C(=O)OCC)C(=O)C(SC(CC(=O)OCC)C(=O)OCC)=C(SC(CC(=O)OCC)C(=O)OCC)C1=O)C(=O)OCC` (configuration not stated): the MIC with Staphylococcus aureus is over 50 µg/mL; against Aspergillus fumigatus it was over 50 µg/mL; in the assay on Escherichia coli it was over 50 µg/mL; against Sporothrix schenckii, over 50 µg/mL; against Candida parapsilosis, 25 µg/mL (≈ 27 µM); against Cryptococcus neoformans, 50 µg/mL (≈ 54 µM). Besides, the MIC was 50 µg/mL (≈ 54 µM) in [1], 25 µg/mL (≈ 27 µM) with Candida albicans, over 50 µg/mL in the assay with Pseudomonas aeruginosa and over 50 µg/mL against Klebsiella pneumoniae.

`O=C1C=C(Sc2ccccc2)C(=O)C=C1Sc1ccccc1`: the MIC against Staphylococcus aureus is over 50 µg/mL; in the assay with Aspergillus fumigatus, over 50 µg/mL; in the assay with Escherichia coli it was over 50 µg/mL; against Sporothrix schenckii it was 50 µg/mL (≈ 154 µM); in the assay with Candida parapsilosis, 50 µg/mL (≈ 154 µM); in the assay on Cryptococcus neoformans, 25 µg/mL (≈ 77.1 µM). For the same compound, the minimum inhibitory concentration (MIC) in [1] was 50 µg/mL (≈ 154 µM); against Candida albicans, 25 µg/mL (≈ 77.1 µM); against Pseudomonas aeruginosa it was over 50 µg/mL; against Klebsiella pneumoniae it was over 50 µg/mL.

On to `Clc1ccccc1C(c1ccccc1)(c1ccccc1)n1ccnc1` [CLOTRIMAZOLE], for which the MIC with Aspergillus fumigatus amounted to 8 µg/mL (≈ 23.2 µM); against Sporothrix schenckii, 4 µg/mL (≈ 11.6 µM); in the assay on Candida parapsilosis, 1 µg/mL (≈ 2.9 µM); against Cryptococcus neoformans, 0.25 µg/mL (≈ 0.725 µM); in assay [1], 2 µg/mL (≈ 5.8 µM); in the assay with Candida albicans, 0.25 µg/mL (≈ 0.725 µM).

Turning to `O=C1C(Cl)=C(Sc2cccc3ccccc23)C(=O)C(Sc2cccc3ccccc23)=C1Sc1cccc2ccccc12`, the MIC with Staphylococcus aureus is 12.5 µg/mL (≈ 20.3 µM); in the assay on Aspergillus fumigatus, over 50 µg/mL; against Escherichia coli it was over 50 µg/mL; in the assay with Sporothrix schenckii, 50 µg/mL (≈ 81 µM); against Candida parapsilosis, 12.5 µg/mL (≈ 20.3 µM); in the assay with Cryptococcus neoformans, 25 µg/mL (≈ 40.5 µM). In addition, the MIC in assay [1] is 50 µg/mL (≈ 81 µM); against Candida albicans, 25 µg/mL (≈ 40.5 µM); with Pseudomonas aeruginosa, over 50 µg/mL; with Klebsiella pneumoniae, over 50 µg/mL.

In the case of `O=C1C(Cl)=C(N2CCCC2)C(=O)C(Cl)=C1N1CCCC1`, the MIC with Staphylococcus aureus is over 50 µg/mL; against Aspergillus fumigatus it was over 50 µg/mL; in the assay with Escherichia coli it was over 50 µg/mL; with Sporothrix schenckii, over 50 µg/mL; with Candida parapsilosis, 50 µg/mL (≈ 159 µM); in the assay with Cryptococcus neoformans, 25 µg/mL (≈ 79.3 µM). Also, the MIC in assay [1] is 50 µg/mL (≈ 159 µM); in the assay with Candida albicans it was 25 µg/mL (≈ 79.3 µM); with Pseudomonas aeruginosa it was over 50 µg/mL; against Klebsiella pneumoniae it was over 50 µg/mL.

Regarding `Cc1ccc(SC2=C(Cl)C(=O)C(Sc3ccc(C)cc3)=C(Cl)C2=O)cc1`, the MIC was 50 µg/mL (≈ 119 µM) against Staphylococcus aureus; over 50 µg/mL against Aspergillus fumigatus; over 50 µg/mL against Escherichia coli; 50 µg/mL (≈ 119 µM) in the assay on Sporothrix schenckii; 25 µg/mL (≈ 59.3 µM) with Candida parapsilosis; 25 µg/mL (≈ 59.3 µM) against Cryptococcus neoformans. Also, the MIC was 50 µg/mL (≈ 119 µM) in assay [1], 25 µg/mL (≈ 59.3 µM) with Candida albicans, over 50 µg/mL in the assay with Pseudomonas aeruginosa and over 50 µg/mL against Klebsiella pneumoniae.

Take `O=C1C(Cl)=C(Sc2ccccc2)C(=O)C(Cl)=C1Sc1ccccc1`: the MIC is 50 µg/mL (≈ 127 µM) against Staphylococcus aureus; over 50 µg/mL against Aspergillus fumigatus; over 50 µg/mL against Escherichia coli; 50 µg/mL (≈ 127 µM) with Sporothrix schenckii; 25 µg/mL (≈ 63.6 µM) against Candida parapsilosis; 25 µg/mL (≈ 63.6 µM) against Cryptococcus neoformans. Besides, the MIC in assay [1] is 50 µg/mL (≈ 127 µM); against Candida albicans, 25 µg/mL (≈ 63.6 µM); against Pseudomonas aeruginosa, over 50 µg/mL; with Klebsiella pneumoniae, over 50 µg/mL.

These data come from ChEMBL document CHEMBL2086245, “Micelles catalyzed chemo- and regio-selective one pot and one step synthesis of 2,3,5,6-tetrakis(alkyl and arylsulfanyl)-1,4-benzoquinones and 2,5-diaminosubstituted-1,4-benzoquinones "In-Water" and their biological evaluation as antibacterial and antifungal agents” (Eur J Med Chem, 2012).
